Key:
Histamine H3 receptor [1] = molecular target: T1, Histamine H3 receptor (Homo sapiens, UniProt Q9Y5N1); test: Antagonist activity at human cloned histamine H3 receptor expressed in CHO-K1 cells assessed as inhibition of R-alpha-methylhistamine-induced [35S]GTPgammaS binding; type: functional, cell-based
[2] = molecular target: Voltage-gated inwardly rectifying potassium channel KCNH2 (Homo sapiens, UniProt Q12809); test: Antagonist activity at human ERG in HEK293 cells assessed as inhibition of [35S]N-[(4R)-1'-[(2R)-6-cyano-1,2,3,4-tetrahydro-2-naphthalenyl]-3,4-dihydro-4-hydroxyspiro[2H-1-benzopyran-2,4'-piperidin]-6-yl]methanesulfonamide binding
Chain of Voltage-gated inwardly rectifying potassium channel KCNH2 (Q12809 whole entry): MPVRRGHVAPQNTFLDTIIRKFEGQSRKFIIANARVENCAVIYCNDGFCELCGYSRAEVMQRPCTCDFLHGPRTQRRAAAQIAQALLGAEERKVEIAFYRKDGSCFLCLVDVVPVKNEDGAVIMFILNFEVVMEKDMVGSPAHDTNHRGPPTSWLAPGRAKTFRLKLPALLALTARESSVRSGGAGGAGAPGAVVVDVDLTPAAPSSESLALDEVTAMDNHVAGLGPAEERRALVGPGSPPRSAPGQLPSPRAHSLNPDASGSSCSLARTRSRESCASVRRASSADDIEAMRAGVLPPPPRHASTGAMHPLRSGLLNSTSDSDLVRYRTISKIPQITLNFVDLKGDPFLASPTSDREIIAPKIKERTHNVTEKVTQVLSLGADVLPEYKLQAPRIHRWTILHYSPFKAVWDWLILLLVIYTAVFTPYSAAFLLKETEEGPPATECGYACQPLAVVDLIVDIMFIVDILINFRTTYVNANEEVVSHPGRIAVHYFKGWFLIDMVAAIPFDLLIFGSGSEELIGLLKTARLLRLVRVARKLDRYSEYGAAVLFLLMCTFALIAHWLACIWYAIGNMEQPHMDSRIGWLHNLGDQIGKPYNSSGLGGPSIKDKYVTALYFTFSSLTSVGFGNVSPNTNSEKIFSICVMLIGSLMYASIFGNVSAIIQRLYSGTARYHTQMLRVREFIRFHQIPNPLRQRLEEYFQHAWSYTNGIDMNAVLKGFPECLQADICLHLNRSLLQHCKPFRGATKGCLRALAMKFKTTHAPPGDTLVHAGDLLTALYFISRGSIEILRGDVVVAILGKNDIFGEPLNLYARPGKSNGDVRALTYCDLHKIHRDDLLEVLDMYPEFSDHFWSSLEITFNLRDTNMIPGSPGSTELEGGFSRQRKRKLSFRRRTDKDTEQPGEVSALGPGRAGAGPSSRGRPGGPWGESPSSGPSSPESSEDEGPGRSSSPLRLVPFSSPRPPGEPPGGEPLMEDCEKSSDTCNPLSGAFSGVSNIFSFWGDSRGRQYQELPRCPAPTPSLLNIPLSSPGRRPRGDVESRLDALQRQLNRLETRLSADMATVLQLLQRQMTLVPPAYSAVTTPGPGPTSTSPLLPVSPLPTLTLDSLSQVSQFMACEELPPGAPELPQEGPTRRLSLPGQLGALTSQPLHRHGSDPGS

[3] = Ex vivo drug level in wild type mdr1a (+/+) CF1 mouse plasma at 0.3 mg/kg, po after 2 hrs; type: ADME, organism-based; parameters: dose 0.3 mg/kg, route oral; details: read-out: Drug uptake
Outline: (§1)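 Female mdr1a (+/+) and mdr1a (−/−) CF-1 mice dosed by oral gavage. Terminal blood and whole brain collected 2 h later. Brain homogenized by ultrasonication in 4 volumes water. Plasma and brain deproteinized with ethanol plus internal standard, then measured by LC-MS/MS (positive ESI, MRM). Mean ± SE, n = 3. Brain/plasma ratios calculated from mean values.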

Mus musculus [4] = test: Ex vivo receptor occupancy of histamine H3 receptor expressed in po dosed MDR1a deficient CF1 mouse plasma assessed by brain occupancy/brain to plasma ratio after 2 hrs; type: functional
Outline: (§2)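 Female wild-type and mdr1a (−/−) CF-1 mice given vehicle or compound po (0.1–3 mg/kg) and decapitated at 2 h. Coronal striatal sections (20 μm) incubated 10 min at room temperature with 400 pM tritiated quinazolinone H3 inverse agonist radioligand in sodium phosphate buffer. Nonspecific binding defined with 10 μM R-α-methylhistamine. Sections imaged 6 h by beta-Imager. Brain Occ90 obtained from occupancy versus brain concentration. Plasma Occ90 = brain Occ90/brain-to-plasma ratio.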

[5] = Ratio of drug level in brain to plasma in Sprague-Dawley rat at 10 mg/kg, po after 2 hrs; type: ADME, organism-based; parameters: dose 10 mg/kg, route oral; details: read-out: BPR
Outline: (§3)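 Male SD rats dosed orally at 10 mg/kg. Plasma, brain and CSF concentrations determined 2 h after dosing. Brain/plasma ratio taken from these levels. Mean of n = 3 animals.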

Histamine H2 receptor = Histamine H2 receptor (Homo sapiens, UniProt P25021); test: Inhibition of human histamine H2 receptor
Chain of Histamine H2 receptor (P25021 whole entry): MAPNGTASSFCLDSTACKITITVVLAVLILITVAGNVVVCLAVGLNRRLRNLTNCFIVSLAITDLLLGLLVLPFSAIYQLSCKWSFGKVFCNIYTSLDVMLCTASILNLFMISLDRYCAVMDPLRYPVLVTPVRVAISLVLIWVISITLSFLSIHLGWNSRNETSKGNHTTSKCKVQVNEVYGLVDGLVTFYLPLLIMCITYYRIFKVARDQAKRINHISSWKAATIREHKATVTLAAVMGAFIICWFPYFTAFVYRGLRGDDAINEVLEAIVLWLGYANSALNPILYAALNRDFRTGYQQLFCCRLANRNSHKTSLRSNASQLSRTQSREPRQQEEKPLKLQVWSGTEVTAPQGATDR

Brain [6] = test: Ex vivo drug level in wild type mdr1a (+/+) CF1 mouse brain at 0.3 mg/kg, po after 2 hrs; type: ADME, organism-based; parameters: dose 0.3 mg/kg, route oral; outline: as §1
Histamine H4 receptor = Histamine H4 receptor (Homo sapiens, UniProt Q9H3N8); test: Inhibition of human histamine H4 receptor
Chain of Histamine H4 receptor (Q9H3N8 whole entry): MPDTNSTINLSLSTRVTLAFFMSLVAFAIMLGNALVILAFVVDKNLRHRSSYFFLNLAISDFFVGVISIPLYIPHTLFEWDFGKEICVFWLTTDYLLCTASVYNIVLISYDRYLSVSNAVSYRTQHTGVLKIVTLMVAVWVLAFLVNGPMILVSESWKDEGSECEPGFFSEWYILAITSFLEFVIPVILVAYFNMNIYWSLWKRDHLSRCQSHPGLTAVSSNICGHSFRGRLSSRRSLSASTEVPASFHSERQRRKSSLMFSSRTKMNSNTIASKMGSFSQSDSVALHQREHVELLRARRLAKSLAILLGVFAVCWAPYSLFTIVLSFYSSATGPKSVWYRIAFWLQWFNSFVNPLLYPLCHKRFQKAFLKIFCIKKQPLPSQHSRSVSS

Rattus norvegicus [7] = test: Increase in tele-methylhistamine level in po dosed Sprague-Dawley rat brain after 2 hrs relative to control; type: functional, organism-based
Outline: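 Male SD rats given vehicle (0.5% methylcellulose) or compound po at 1, 3, 10 mg/kg, co-dosed with pargyline ip. Decapitated at 2 h and brains homogenized. tele-Methylhistamine measured by HPLC with fluorometry after solid-phase extraction. Mean ± SE from five experiments. Compared with vehicle by ANOVA with Dunnett's test.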

LLC-PK1 [8] = test: Ratio of permeability from apical to basolateral side over basolateral to apical side in pig LLC-PK1 cells expressing human MDR1; type: ADME, cell-based, Sus scrofa
[9] = Cmax in rhesus monkey at 0.3 mg/kg, iv and 1 mg/kg, po; type: ADME, organism-based, Macaca mulatta; details: in vivo
Outline: (§4)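 Male SD rats, male Beagle dogs, male rhesus monkeys given single doses iv (PEG400/EtOH/H2O 50/10/40) or po by gavage (0.5% methylcellulose suspension). Rats 1 mg/kg iv and 3 mg/kg po; dogs and monkeys 0.3 mg/kg iv and 1 mg/kg po. Plasma sampled at multiple times up to 24 h, deproteinized with ethanol plus internal standard. Mean of n = 3 animals/dose.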

[10] = Cmax in Beagle dog at 0.3 mg/kg, iv and 1 mg/kg, po; type: ADME, organism-based, Canis lupus familiaris; details: in vivo; outline: as §4
[11] = AUC (0 to infinity) in Beagle dog at 1 mg/kg, po; type: ADME, organism-based, Canis lupus familiaris, Plasma; parameters: time infinity, dose 1 mg/kg, route oral; details: Beagle, plasma; outline: as §4
Histamine H3 receptor [12] = molecular target: T1, Histamine H3 receptor; test: Displacement of [3H]N-alpha-methylhistamine from human recombinant histamine H3 receptor expressed in CHO-K1 cells; type: cell-based
[13] = Ratio of drug level in cerebrospinal fluid to brain in Sprague-Dawley rat at 10 mg/kg, po after 2 hrs; type: ADME, organism-based, CSF/Brain; parameters: dose 10 mg/kg, route oral; details: in vivo
Histamine H3 receptor [14] = molecular target: Histamine H3 receptor (Rattus norvegicus, UniProt Q9QYN8); test: Displacement of [3H]N-alpha-methylhistamine from rat recombinant histamine H3 receptor expressed in HEK293 cells; type: cell-based
Chain of Histamine H3 receptor (Rattus norvegicus, UniProt Q9QYN8) (Q9QYN8 whole entry): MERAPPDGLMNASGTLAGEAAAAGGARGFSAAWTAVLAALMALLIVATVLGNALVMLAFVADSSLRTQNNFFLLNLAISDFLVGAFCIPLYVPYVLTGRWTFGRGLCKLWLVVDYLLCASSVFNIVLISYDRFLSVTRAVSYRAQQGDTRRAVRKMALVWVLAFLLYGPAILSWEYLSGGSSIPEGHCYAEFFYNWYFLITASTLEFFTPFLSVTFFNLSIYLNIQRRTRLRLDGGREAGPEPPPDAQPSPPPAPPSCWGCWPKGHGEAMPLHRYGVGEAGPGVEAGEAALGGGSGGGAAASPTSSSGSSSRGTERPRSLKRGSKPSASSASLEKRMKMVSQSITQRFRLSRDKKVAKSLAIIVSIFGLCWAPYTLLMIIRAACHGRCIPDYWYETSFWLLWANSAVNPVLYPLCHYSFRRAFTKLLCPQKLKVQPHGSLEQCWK

Mus musculus [15] = test: Ex vivo receptor occupancy of histamine H3 receptor expressed in po dosed wild type CF1 mouse plasma assessed by brain occupancy/brain to plasma ratio after 2 hrs; type: functional; outline: as §2
[16] = Plasma clearance in Sprague-Dawley rat at 1 mg/kg, iv; type: ADME, organism-based; parameters: dose 1 mg/kg, route intravenous; outline: as §4
[17] = Ratio of drug level brain to plasma in wild type mdr1a (+/+) CF1 mouse at 0.3 mg/kg, po after 2 hrs; type: ADME, organism-based; parameters: dose 0.3 mg/kg, route oral; details: read-out: BPR; outline: as §1
[18] = Ratio of drug level brain to plasma in mdr1a (-/-) deficient CF1 mouse at 0.3 mg/kg, po after 2 hrs; type: ADME, organism-based; parameters: dose 0.3 mg/kg, route oral; details: read-out: BPR; outline: as §1
[19] = Oral bioavailability in Sprague-Dawley rat at 3 mg/kg; type: ADME, organism-based; details: in vivo; outline: as §4
Rhesus monkey [20] = test: Oral bioavailability in rhesus monkey at 1 mg/kg; type: ADME, organism-based, Macaca mulatta; details: in vivo; outline: as §4
[21] = Ex vivo drug level in mdr1a (-/-) deficient CF1 mouse plasma at 0.3 mg/kg, po after 2 hrs; type: ADME, organism-based; parameters: dose 0.3 mg/kg, route oral; details: read-out: Drug uptake; outline: as §1
LLC-PK1 [22] = test: Ratio of permeability from apical to basolateral side over basolateral to apical side in pig LLC-PK1 cells expressing mouse MDR1a; type: ADME, cell-based, Sus scrofa
[23] = AUC (0 to infinity) in Sprague-Dawley rat at 3 mg/kg, po; type: ADME, organism-based; parameters: time infinity, dose 3 mg/kg, route oral; details: plasma; outline: as §4
[24] = Cmax in Sprague-Dawley rat at 1 mg/kg, iv and 3 mg/kg, po; type: ADME, organism-based; details: in vivo; outline: as §4
Mus musculus [25] = test: Ex vivo receptor occupancy of histamine H3 receptor expressed in wild type po dosed CF1 mouse brain after 2 hrs; type: functional; outline: as §2
[26] = Oral bioavailability in Beagle dog at 1 mg/kg; type: ADME, organism-based, Canis lupus familiaris; details: Beagle, in vivo; outline: as §4
Rattus norvegicus [27] = test: Ex vivo receptor occupancy of histamine H3 receptor in Sprague-Dawley rat assessed as drug level in brain at 1 mg/kg, po after 2 hrs; type: functional
Outline: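 Male SD rats given vehicle or 1 mg/kg compound by oral gavage and decapitated at 2 h. Striatal sections (20 μm) incubated 10 min at room temperature with 400 pM tritiated H3 inverse agonist radioligand in sodium phosphate buffer. Nonspecific binding defined with 10 μM R-α-methylhistamine. Beta-Imager exposure 6 h. Drug levels measured by LC-MS/MS.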

Rhesus monkey [28] = test: AUC (0 to infinity) in rhesus monkey at 1 mg/kg, po; type: ADME, organism-based, Macaca mulatta, Plasma; parameters: time infinity, dose 1 mg/kg, route oral; details: in vivo; outline: as §4
Histamine H3 receptor [29] = molecular target: Histamine H3 receptor (Mus musculus, UniProt P58406); test: Displacement of [3H]N-alpha-methylhistamine from mouse recombinant histamine H3 receptor
Chain of Histamine H3 receptor (Mus musculus, UniProt P58406) (P58406 whole entry): as the sequence (Q9QYN8 whole entry) above, with T15A, A286T, A290G, R387H, I389V counted along it

Brain [30] = test: Drug level in Sprague-Dawley rat brain at 10 mg/kg, po after 2 hrs; type: ADME, organism-based; parameters: dose 10 mg/kg, route oral; details: in vivo; outline: as §3
[31] = Plasma concentration in Sprague-Dawley rat at 10 mg/kg, po after 2 hrs; type: ADME, organism-based; parameters: dose 10 mg/kg, route oral; outline: as §3
[32] = Drug level in Sprague-Dawley rat cerebrospinal fluid at 10 mg/kg, po after 2 hrs; type: ADME, organism-based; parameters: dose 10 mg/kg, route oral; details: read-out: Drug uptake; outline: as §3
[33] = Plasma clearance in Beagle dog at 0.3 mg/kg, iv; type: ADME, organism-based, Canis lupus familiaris; parameters: dose 0.3 mg/kg, route intravenous; outline: as §4
Brain [34] = test: Ex vivo drug level in mdr1a (-/-) deficient CF1 mouse brain at 0.3 mg/kg, po after 2 hrs; type: ADME, organism-based; parameters: dose 0.3 mg/kg, route oral; outline: as §1
Histamine H1 receptor = Histamine H1 receptor (Homo sapiens, UniProt P35367); test: Inhibition of human histamine H1 receptor
Chain of Histamine H1 receptor (P35367 whole entry): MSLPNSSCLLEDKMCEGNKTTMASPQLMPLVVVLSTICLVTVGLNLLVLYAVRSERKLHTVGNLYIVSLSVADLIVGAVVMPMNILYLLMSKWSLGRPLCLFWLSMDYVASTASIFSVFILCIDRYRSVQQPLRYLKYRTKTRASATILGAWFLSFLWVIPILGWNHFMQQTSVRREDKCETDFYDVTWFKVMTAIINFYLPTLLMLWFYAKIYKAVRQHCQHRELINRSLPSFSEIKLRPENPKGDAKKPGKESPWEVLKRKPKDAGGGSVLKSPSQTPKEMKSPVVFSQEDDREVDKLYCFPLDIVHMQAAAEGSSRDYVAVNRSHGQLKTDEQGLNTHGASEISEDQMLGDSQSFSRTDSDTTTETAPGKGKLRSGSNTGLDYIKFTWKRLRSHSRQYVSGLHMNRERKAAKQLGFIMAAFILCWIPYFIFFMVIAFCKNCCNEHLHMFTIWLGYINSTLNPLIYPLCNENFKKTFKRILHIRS

T1 sequence (Q9Y5N1 whole entry): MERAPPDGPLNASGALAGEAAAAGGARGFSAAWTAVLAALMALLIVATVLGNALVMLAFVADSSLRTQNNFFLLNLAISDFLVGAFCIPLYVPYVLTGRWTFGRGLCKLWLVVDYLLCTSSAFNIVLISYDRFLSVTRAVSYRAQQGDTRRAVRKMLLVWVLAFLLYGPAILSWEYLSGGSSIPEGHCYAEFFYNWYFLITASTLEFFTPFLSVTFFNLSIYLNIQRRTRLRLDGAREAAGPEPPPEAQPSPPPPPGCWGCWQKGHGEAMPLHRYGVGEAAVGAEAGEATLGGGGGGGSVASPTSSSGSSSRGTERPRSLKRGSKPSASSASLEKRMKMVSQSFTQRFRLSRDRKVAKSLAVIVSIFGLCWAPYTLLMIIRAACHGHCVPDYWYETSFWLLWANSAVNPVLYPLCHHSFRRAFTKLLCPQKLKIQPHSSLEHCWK

## Cc1nc2ccccc2c(=O)n1-c1ccc(OC2CCN(C(C)C)CC2)cc1
Histamine H3 receptor [1]
  IC50: 14 nM

## Cc1nc2ccccc2c(=O)n1-c1ccc(OC2CCN(C3CCCC3)C2)cc1 (stereo not given)
Histamine H3 receptor [1]
  IC50: 37 nM

## Cc1nc2cc(F)ccc2c(=O)n1-c1ccc(OC2CCN(C3CCC3)CC2)cc1
Histamine H3 receptor [1]
  IC50: 1.3 nM

## Cc1nc2ccncc2c(=O)n1-c1ccc(OC2CCN(C3CCC3)CC2)cc1
Histamine H3 receptor [1]
  IC50: 2 nM
[2]
  IC50: > 10000 nM

## CCCN1CCC(Oc2ccc(-n3c(C)nc4ccccc4c3=O)cc2)CC1
Histamine H3 receptor [1]
  IC50: 60 nM

## Cc1nc2cnccc2c(=O)n1-c1ccc(OC2CCN(C3CCC3)CC2)cc1
Histamine H3 receptor [1]
  IC50: 1.8 nM
[2]
  IC50: > 10000 nM

## Cc1nc2ccccc2c(=O)n1-c1ccc(OC2CCN(C)CC2)cc1
Histamine H3 receptor [1]
  IC50: 740 nM

## Cc1nc2ccccc2c(=O)n1-c1ccc(OC2CCCN(C3CCCC3)CC2)cc1 (stereo not given)
Histamine H3 receptor [1]
  IC50: 7 nM

## COc1cccc2c(=O)n(-c3ccc(OC4CCN(C5CCC5)CC4)cc3)c(C)nc12
Histamine H3 receptor [1]
  IC50: 4.2 nM
[2]
  IC50: > 10000 nM

## Cc1nc2ccccc2c(=O)n1-c1ccc(OC2CCN(C3CCC3)C2)cc1 (stereo not given)
Histamine H3 receptor [1]
  IC50: 103 nM

## CCCCN1CCC(Oc2ccc(-n3c(C)nc4ccccc4c3=O)cc2)CC1
Histamine H3 receptor [1]
  IC50: 91 nM

## Cc1nc2ccccc2c(=O)n1-c1ccc(OC2CCN(C3CCCCC3)CC2)cc1
Histamine H3 receptor [1]
  IC50: 43 nM

## Cc1nc2ccccc2c(=O)n1-c1ccc(OC2CCC(N3CCCC3)C2)cc1 (stereo in doubt; 3a)
Histamine H3 receptor [1]
  IC50: 3.4 nM
[2]
  IC50: > 10000 nM

## Cc1nc2ccc(Cl)cc2c(=O)n1-c1ccc(OC2CCN(C3CCC3)CC2)cc1
Histamine H3 receptor [1]
  IC50: 1.5 nM
[2]
  IC50: 5400 nM

## Cc1nc2cc(Cl)ccc2c(=O)n1-c1ccc(OC2CCN(C3CCC3)CC2)cc1
Histamine H3 receptor [1]
  IC50: 3 nM
[2]
  IC50: 3900 nM

## Cc1nc2cccc(F)c2c(=O)n1-c1ccc(OC2CCN(C3CCC3)CC2)cc1
[3]
  concentration at 2 h: 32 nM
Mus musculus [4]
  Occ90: 30 nM
[5]
  Kp at 2 h: 3.2
Histamine H2 receptor
  IC50: > 10000 nM
Histamine H3 receptor [1]
  IC50: 0.55 nM
Brain [6]
  Drug uptake: 0.062 nmol/g
Histamine H4 receptor
  IC50: > 10000 nM
Rattus norvegicus [7]
  Activity: Dose-dependent effect
LLC-PK1 [8]
  Ratio: 1
[9]
  Cmax: 380 nM
[10]
  Cmax: 20 nM
[11]
  AUC(0-inf): 0.05 µM·h
Histamine H3 receptor [12]
  Ki: 6.8 nM
[2]
  IC50: > 10000 nM
[13]
  Ratio: 0.13
Histamine H3 receptor [14]
  Ki: 6 nM
Mus musculus [15]
  Occ90: 144 nM
[16]
  clearance: 11 mL/min/kg
[17]
  Kp at 2 h: 1.9
[18]
  Kp at 2 h: 9.4
[19]
  bioavailability: 53%
Rhesus monkey [20]
  F: 37%
[21]
  concentration at 2 h: 28 nM
LLC-PK1 [22]
  Ratio: 1.8
[23]
  AUC(0-inf): 6.2 µM·h
[24]
  Cmax: 1300 nM
Mus musculus [25]
  Occ90: 0.28 nmol/g
[26]
  bioavailability: 4.8%
Rattus norvegicus [27]
  Activity: >90%
Rhesus monkey [28]
  AUC: 1.7 µM·h
Histamine H3 receptor [29]
  Ki: 8.4 nM
Brain [30]
  Drug uptake: 7.6 nmol/g
[31]
  concentration at 2 h: 2400 nM
[32]
  concentration at 2 h: 950 nM
[33]
  clearance: 44 mL/min/kg
Brain [34]
  Drug uptake: 0.26 nmol/g
Histamine H1 receptor
  IC50: > 10000 nM

## CNC(=O)c1ccc(Oc2ccc3c(c2)CCN(C2CCC2)CC3)nc1 [GSK189254]
Histamine H3 receptor [1]
  IC50: 0.55 nM

## Cc1nc2ccccc2c(=O)n1-c1ccc(O[C@H]2CC[C@@H](N3CCCC3)CC2)cc1
Histamine H3 receptor [1]
  IC50: 10 nM

Source: ChEMBL document CHEMBL1142515, “Synthesis and evaluation of structurally constrained quinazolinone derivatives as potent and selective histamine H3 receptor inverse agonists” (J Med Chem, 2008)
